32 compounds from ChEMBL document CHEMBL1131566, “(E)-3-(2-(N-phenylcarbamoyl)vinyl)pyrrole-2-carboxylic acid derivatives. A novel class of glycine site antagonists” (J Med Chem, 1998) can be followed below.

One may read the IC50 as the concentration that inhibits the measured activity by half. As a reminder, the Ki is the equilibrium dissociation constant of an inhibitor or competing ligand from its target. Low values mean a stronger hold on the target, high ones a looser hold on the target.

For assay [1], the target named is T1, Glutamate receptor ionotropic, NMDA 1 (Rattus norvegicus, UniProt P35439). The assay is described as follows: (§1) Inhibition of binding of [3H]glycine to N-methyl-D-aspartate glutamate receptor 1 from crude synaptic membranes prepared from adult rat cerebral cortex. It counts as tissue-based.
The target of assay [2] is T1, Glutamate receptor ionotropic, NMDA 1. The description is as §1. The class given is tissue-based. In short, it runs like this: (§2)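 Crude synaptic membranes from adult rat cerebral cortex are incubated 20 min at 4 °C in 50 mM Tris/citrate pH 7.10 with 20 nM [³H]glycine. Compounds come from 5 mM DMSO stocks, seven concentrations (0.1 nM to 100 μM) in duplicate, with a reference control. Ki is fitted by nonlinear curve fitting from ≥6-point curves, geometric mean of ≥3 experiments. Displacement at 100 μM is given as %SB.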
The source holds these as a separate data set.

The target in assay [3] is T2, Glutamate NMDA receptor (Rattus norvegicus) (UniProt P35439+Q00959+Q00960+Q00961+Q62645+Q8VHN2+Q9R1M7). The assay is described as follows: Displacement of the [3H]CPP binding to N-methyl-D-aspartate glutamate receptor at 100 uM represented by the percent of specific binding(%SB). The class given is protein-complex assay. In short, it runs like this: (§3)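 Rat cortical membrane binding, inhibition of [³H]CPP (NMDA glutamate site), [³H]AMPA or [³H]kainic acid. Compounds come from 5 mM DMSO stocks and are tested in duplicate at five concentrations (10 nM to 100 μM); a reference compound is included as control. Displacement at 100 μM is given as % specific binding.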

Assay [4] has as its target Glutamate receptor ionotropic, NMDA 1 (Rattus norvegicus) (UniProt P35439). Kind of assay: Displacement of [3H]glycine binding to N-methyl-D-aspartate glutamate receptor 1 at 100 uM represented by the percent of specific binding(%SB). Summed up: as §2
For orientation: Loss of bound radioactivity is the signal in a displacement assay; it reports binding, not function.

Assay [5] deals with T3, Glutamate receptor ionotropic, AMPA (Rattus norvegicus, UniProt P19490+P19491+P19492+P19493). Kind of assay: Inhibition of binding of [3H]AMPA to Ionotropic glutamate receptor AMPA. It counts as protein-complex assay. Summed up: as §3
In assay [6] the target is Glutamate NMDA receptor. Kind of assay: Compound was evaluated for its ability ot displace [3H]CPP binding to N-methyl-D-aspartate glutamate receptor. It counts as protein-complex assay. In short, it runs like this: as §3
Assay [7] has as its target Glutamate receptor ionotropic, kainate. The assay is described as follows: Inhibition of binding of [3H]-kainic acid to Ionotropic glutamate receptor kainate. The class given is protein-complex assay. Summed up: as §3
Assay [8] deals with Glutamate receptor ionotropic, kainate (Rattus norvegicus) (UniProt P22756+Q01812+P42260+P42264+Q63273). Kind of assay: Displacement of [3H]-kainic acid in the Ionotropic glutamate receptor kainate at 100 uM represented by the percent of specific binding (%SB). It counts as protein-complex assay. In short, it runs like this: as §3
The target of assay [9] is Glutamate receptor ionotropic, NMDA 1 (Rattus norvegicus) (UniProt P35439). The assay is described as follows: Compound was evaluated for its ability to displace [3H]-TCP binding to N-methyl-D-aspartate glutamate receptor 1. alpha value 0 indicates full antagonist. In short, it runs like this:
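[³H]TCP binding runs 2 h at 30 °C in Tris/5mM HCl pH 7.7 with 1 μM glutamic acid. Nonspecific binding is defined with 30 μM (+)-MK801. Glycine concentration-response curves are run in the presence of increasing test-compound concentrations to derive α.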

The target in assay [10] is T4, Glutamate receptor ionotropic, AMPA (Rattus norvegicus) (UniProt P19491+P19492+P19493+P19490). Kind of assay: (§4) Displacement of the [3H]AMPA binding to Ionotropic glutamate receptor AMPA at 100 uM represented by the percent of specific binding(%SB). It counts as protein-complex assay. In short, it runs like this:
as §3

Assay [11] addresses Glutamate receptor ionotropic, NMDA 1 (Rattus norvegicus) (UniProt P35439). Described as §1. It counts as tissue-based. In short, it runs like this:
as §2

The target in assay [12] is Glutamate receptor ionotropic, kainate. Kind of assay: Inhibition of binding of [3H]-kainic acid to Ionotropic glutamate receptor kainate in crude synaptic membranes prepared from adult rat cerebral cortex. It counts as cell membranes. In short, it runs like this: as §3
The target in assay [13] is T2, Glutamate NMDA receptor (Rattus norvegicus). Kind of assay: Displacement of the ligand in the N-methyl-D-aspartate glutamate receptor at 100 uM represented by the percent of specific binding(%SB). The class given is protein-complex assay.
For assay [14], the target named is T3, Glutamate receptor ionotropic, AMPA. The description is as §4. It counts as protein-complex assay. Summed up:
as §3

The target in assay [15] is T4, Glutamate receptor ionotropic, AMPA (Rattus norvegicus). Kind of assay: Displacement of the ligand in the Ionotropic glutamate receptor AMPA site at 100 uM represented by the percent of specific binding(%SB). It counts as protein-complex assay. Summed up: as §3
Assay [16] can be described thus: Compound was evaluated for its ability ot displace [3H]CPP binding to NMDA receptor/glutamate site. Summed up:
as §3

A short description of assay [17]: Displacement of the [3H]CPP binding to NMDA receptor/glutamate site at 100 uM represented by the percent of specific binding(%SB). In short, it runs like this:
as §3

Compound `Oc1ccc(-c2c(O)nc3cc(Cl)cc(Cl)c3c2O)cc1` displayed a half-maximal inhibitory concentration (IC50) in assay [1] of 0.013 µM.

`CC(=O)c1c(C)[nH]c(C(=O)O)c1/C=C/C(=O)Nc1ccccc1` had an inhibition constant (Ki) in assay [2] of 5.75 µM.

Consider `Cc1[nH]c(C(=O)O)c(/C=C/C(=O)Nc2ccccc2)c1Cl`, for which, in [2], the inhibitory constant (Ki) is 0.316 µM.

Regarding `Cc1[nH]c(C(=O)O)c(/C=C/C(=O)Nc2ccccc2)c1C`, the SB was 0% in assay [3], 100% in [4], 9% in [8] and 0% in [10]. Also, the IC50 in assay [5] is greater than 100 µM. Moreover, the Log Ki in [6] and in assay [7] was greater than -4 throughout. In [9], this compound came in with an Alpha of 0. The compound further gave a Ki in [2] of 0.2 µM.

The compound `Cc1cc(/C=C/C(=O)Nc2ccccc2)c(C(=O)O)[nH]1` showed a Ki in [2] of 63.1 µM.

In the case of `Cc1ccc2c(O)cc(=O)c(=O)[nH]c2c1`, the Kb in assay [11] was 0.47 µM.

`O=C(/C=C/c1c(-c2ccccc2)c[nH]c1C(=O)O)Nc1ccccc1` gave a Ki in assay [2] greater than 100 µM.

With `O=C(/C=C/c1cc[nH]c1C(=O)O)Nc1ccccc1`, the Ki in assay [2] was greater than 100 µM.

`Cc1c(/C=C/C(=O)Nc2ccccc2)c(C(=O)O)n(C)c1C` showed a Ki in assay [2] greater than 100 µM.

Regarding `Cc1[nH]c(C(=O)O)c(/C=C/C(=O)Nc2ccccc2)c1Br`, the SB was determined as 100% in [4], 0% in assay [13], 0% in [8] and 11% in assay [15]. Moreover, the Log Ki in assay [12] and in [6] was greater than -4 throughout. The compound further gave a concentration for half-maximal inhibition (IC50) in assay [14] greater than 100 µM. In assay [2], the Ki was 0.0575 µM.

Compound `Cc1[nH]c(C(=O)O)c(/C=C/C(=O)Nc2ccccc2)c1OCc1ccccc1` gave a Ki in [2] of 4.79 µM.

For the compound `O=C(O)CCc1c(C(=O)O)[nH]c2cc(Cl)cc(Cl)c12`, the half-inhibitory concentration (IC50) in [1] is 0.14 µM. That is a sub-micromolar value.

As for `O=C(/C=C/c1c(C(=O)O)[nH]c2cc(Cl)cc(Cl)c12)Nc1ccccc1`, the Alpha in assay [9] is 0. The same compound showed an SB in [11] of 100%.

Regarding `O=C(O)c1cc(O)c2c(I)cc(Cl)cc2n1`, the concentration for half-maximal inhibition (IC50) in assay [1] amounted to 0.032 µM.

In [2], `Cc1[nH]c(C(=O)O)c(/C=C/C(=O)Nc2ccccc2)c1C(C)C` gave a Ki of 0.398 µM. This counts as sub-micromolar.

`Cc1c(-c2ccccc2)[nH]c(C(=O)O)c1/C=C/C(=O)Nc1ccccc1` showed an inhibitory constant (Ki) in [2] greater than 100 µM.

In assay [2], `O=C(/C=C/c1c(C(=O)O)[nH]c2c1CCCC2)Nc1ccccc1` gave an inhibitory constant (Ki) of 0.617 µM.

With `Cc1[nH]c(C(=O)O)c(/C=C/C(=O)Nc2ccccc2)c1-c1ccccc1`, the inhibitory constant (Ki) in [2] was greater than 100 µM.

The compound `CCc1c(C)[nH]c(C(=O)O)c1/C=C/C(=O)Nc1ccccc1` gave a Ki in [2] of 0.832 µM.

On to `CCc1[nH]c(C(=O)O)c(/C=C/C(=O)Nc2ccccc2)c1C`, for which the affinity in assay [2] corresponds to a Ki of 0.776 µM. The Ki values of the last two compounds are within 1.5-fold of each other.

Regarding `O=C(/C=C/c1c(C(=O)O)[nH]c(Br)c1Br)Nc1ccccc1`, the Log Ki in [16] and in assay [7] was greater than -4 throughout. The SB in [4] was determined as 100%; in assay [8], 5%; in assay [17] it was 0%; in [10] it was 10%. Further, the 50% inhibitory concentration (IC50) in assay [5] is greater than 100 µM. In [2], this compound gave a Ki of 0.0112 µM.

In assay [2], `O=C(/C=C/c1c(C(=O)O)[nH]c(I)c1I)Nc1ccccc1` had an inhibition constant Ki of 0.0355 µM. In other words, the double-digit nanomolar range.

In [2], `CCOc1c(C)[nH]c(C(=O)O)c1/C=C/C(=O)Nc1ccccc1` had a Ki of 6.76 µM. Compared with the last compound, the Ki is about 190-fold higher.

`O=C(Nc1ccccc1)N[C@H]1C[C@H](C(=O)O)Nc2cc(Cl)cc(Cl)c21`: in assay [1], the half-maximal inhibitory concentration (IC50) amounted to 0.0078 µM. That is a single-digit nanomolar value.

Turning to `O=C(/C=C/c1c(Br)c[nH]c1C(=O)O)Nc1ccccc1`, the affinity in assay [2], expressed as Ki, was 3.31 µM.

In turn, `O=C(/C=C/c1cc(-c2ccccc2)[nH]c1C(=O)O)Nc1ccccc1` showed an inhibitory constant (Ki) in assay [2] greater than 100 µM.

In assay [2], `O=C(/C=C/c1c(C(=O)O)[nH]c(-c2ccccc2)c1Br)Nc1ccccc1` gave a Ki greater than 100 µM.

Compound `Cc1c(C(C)C)[nH]c(C(=O)O)c1/C=C/C(=O)Nc1ccccc1` had an inhibition constant Ki in assay [2] of 6.17 µM.

In the case of `Cc1c(-c2ccc(Cl)cc2Cl)[nH]c(C(=O)O)c1/C=C/C(=O)Nc1ccccc1`, the Ki in assay [2] was greater than 100 µM.

Take `O=C(/C=C/c1c(C(=O)O)[nH]c2c1CCC2)Nc1ccccc1`: in assay [2], the affinity corresponds to a Ki of 1.15 µM.

Consider `O=C(/C=C/c1c(C(=O)O)[nH]c(-c2ccccc2)c1-c1ccccc1)Nc1ccccc1`, for which the inhibition constant (Ki) in assay [2] is greater than 100 µM.

As to `Cc1[nH]c(C(=O)O)c(/C=C/C(=O)Nc2ccccc2)c1I`, in assay [2], the affinity corresponds to a Ki of 0.0427 µM. That is a double-digit nanomolar value.
